# High-throughput results deposited in PubChem by The Scripps Research Institute Molecular Screening Center.
# In the library only some 1.8% were active in any assay of this set; here they are far more common.
# DDE Tn7 FP inh = DD(E)-Tn7 binding inhibition, primary FP screen; FP displacement of FITC-Tn7 peptide from fibrin DD(E); 0% = median of compound wells per plate; inhibition, % at 8.3 µM; 370,000 compounds, 0.13% hits;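 active = inhibition above the mean of compounds falling within the control limits plus 3 SD of them, cut at about 14% in these data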;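 note: 0% = plate median of compound wells and 100% = 10 µM Aha-Tn7 peptide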
# Target sequence (P02675 whole entry, looked up): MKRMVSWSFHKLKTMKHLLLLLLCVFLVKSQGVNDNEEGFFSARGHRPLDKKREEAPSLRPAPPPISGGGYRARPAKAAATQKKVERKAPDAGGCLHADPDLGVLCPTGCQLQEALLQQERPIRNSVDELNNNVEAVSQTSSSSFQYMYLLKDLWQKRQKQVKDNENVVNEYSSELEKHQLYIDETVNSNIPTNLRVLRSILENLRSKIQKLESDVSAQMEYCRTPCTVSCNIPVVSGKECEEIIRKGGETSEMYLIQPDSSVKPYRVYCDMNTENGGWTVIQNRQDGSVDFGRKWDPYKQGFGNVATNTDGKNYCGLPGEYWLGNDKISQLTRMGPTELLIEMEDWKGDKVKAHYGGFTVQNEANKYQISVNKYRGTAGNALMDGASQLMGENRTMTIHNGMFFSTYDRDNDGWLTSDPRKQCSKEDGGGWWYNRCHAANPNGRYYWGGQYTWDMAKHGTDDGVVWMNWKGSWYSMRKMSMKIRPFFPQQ
#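 Assay system: human fibrin DD(E) protein / Input: 2 µM fibrin DD(E) / Benchmarks: high control of 10 µM Aha-Tn7 peptide / Measured by: fluorescence polarization of the labelled Tn7 tracer / Medium: Tris buffer with calcium and detergent, pH 7.8 / Timing: 10 min compound pre-incubation, 3 h probe incubation at room temperature / Repeats: one replicate per compound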
# HTRA1 inh = blocks human HTRA1 serine peptidase | Q92743 | recombinant HTRA1, FP-rhodamine activity-based probe, fluorescence polarization | inhibition, % at 5.96 µM | 340,000 compounds, 0.5% hits | AID 504803; in the data active = inhibition above about 36%;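 note: 0% = enzyme with DMSO and 100% = wells lacking enzyme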
# TCR CD3 inh = human TCR-CD3 binding inhibition | TAMRA-labeled TCR probe fluorescence, biochemical | AID 651800 | inhibition, % at 9.4 µM | 360,000 compounds, 0.37% hits; in the data active = inhibition above about 19%;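 note: recombinant mutant TCR 2C K166C tagged with TAMRA read by polarization; 0% = receptor in buffer alone and 100% = receptor with positive control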
# SIAE primary = inhibitors of human sialic acid acetylesterase SIAE; inhibition, % at 9.66 µM; 370,000 compounds, 0.69% hits; Q9HAT2; AID 1053197; SIAE FP-Rh probe binding, fluorescence polarization;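 active = inhibition above a cutoff: mean of compounds within the control limits plus 3 SD of those, cut at about 17% in these data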;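 note: 0% = plate median of compound wells and 100% = probe without SIAE protein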
# ABHD4 inh = inhibits mouse alpha/beta hydrolase domain 4; Q8VD66; purified mABHD4, FP-Rh probe fluorescence polarization; inhibition, % at 8.92 µM; 370,000 compounds, 0.54% hits; AID 720543;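 active = inhibition exceeding the mean over every tested compound plus 3 SD, cut at about 30% in these data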;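 note: 0% = plate median of compound wells and 100% = S159A mutant with DMSO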
#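 Doses – 8.92 µM, single dose · Material – wild-type mouse ABHD4 protein · Replication – single well per compound (singlicate) · Measure – percent inhibition of probe binding, normalized to plate controls · Schedule – 45 min compound pre-incubation plus 60 min probe step, 25 °C · Detection – fluorescence polarization with parallel and perpendicular emission, 525/598 nm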
# Tn6 DDE FP = disrupts Tn6 cyclic peptide binding to fibrin D-Dimer-E complex | inhibition, % at 8.3 µM | Fibrin DD(E) TRITC-Tn6 fluorescence polarization displacement | P02675 | 370,000 compounds, 0.21% hits;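 active = inhibition above a per-campaign cutoff: mean of compounds within control limits plus 3 SD, cut at about 15% in these data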;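 note: 0% = median of all compound wells on the plate and 100% = blocking peptide control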
# mABHD4 conf = confirmation of mouse ABHD4 inhibitors | shares compounds with ABHD4 inh | purified mABHD4, FP-Rh probe fluorescence polarization | inhibition, % at 8.92 µM | 1,800 compounds, 55% hits | AID 720658;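 active = mean inhibition across replicates above the hit cutoff set in the primary screen, cut at about 30% in these data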;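 note: 0% = wild-type ABHD4 with DMSO and 100% = catalytically dead S159A mutant with DMSO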
# Numbers without * were called inactive; / = not tested or not shown; ! = not active in a repeat.
SMILES,DDE Tn7 FP inh,HTRA1 inh,TCR CD3 inh,SIAE primary,ABHD4 inh,Tn6 DDE FP,mABHD4 conf
CCCCc1ccc2nc(NC(=O)c3cccs3)sc2c1,4,/,/,-10,-13,4,/
Cc1ccc(S(=O)(=O)N2CCC(C(=O)N3CCCCCCC3)CC2)cc1C,2,-3,-7,0,-2,-4,/
O=c1[nH]n2c(=O)c3c([nH]c2c1N=Nc1cccc(C(F)(F)F)c1)CCCC3,3,36,-1,-10,59*,-6,66*
Cc1cccc(Nc2cc(C)c3c(O)cccc3n2)c1C,-3,9,-5,9,30*,-16,42*
Cc1ccc(C)c(-c2nc3ccc(N)cc3[nH]2)c1,-9,12,4,10,9,-2,/
Cc1nc(NC(=O)COc2ccccc2)sc1C(=O)Nc1cccc(Cl)c1,4,-20,7,-7,43*,-4,33*
Cc1cccc(NC(=O)CN2C(=O)S/C(=C\c3ccc(O)c([N+](=O)[O-])c3)C2=O)c1,4,22,-5,9,34*,-4,60*
COc1ccc(-c2nnc3n2N=C(c2cccc([N+](=O)[O-])c2)CS3)cc1,5,/,/,-6,-7,-14,/
COc1cc(/C=C2/C(=O)NN(c3cccc(Cl)c3)C2=O)cc(OC)c1O,-1,6,2,9,36*,2,16
COC(=O)CCCC1=CC2=CC(=O)C(C)(OC(=O)c3cccs3)C(=O)C2=CN1Cc1ccco1 (configuration not stated),-5,16,6,13,32*,1,14
COC[C@H]1CCCN1c1ccc2c(c1)O[C@H](C)CCN(C1CC1)S2(=O)=O,3,/,/,-4,4,-8,/
COc1cccc(Nc2nc(NCCO)c3ccccc3n2)c1,1,5,-9,10,39*,-7,47*
O=C(CN1CCOCC1)N(c1ccccc1)c1ccc2ccccc2c1,0,-8,-5,-2,-2,-4,/
Cc1cc(Cl)c(S(=O)(=O)Nc2ccc3c(c2)OCO3)cc1OCC(=O)NC1CCCCC1,-1,-14,0,-2,30*,-8,3
COC(=O)[C@@H](Cc1c[nH]c2ccccc12)NCc1cccc(B(O)O)c1,10,11,6,3,67*,-2,61*
Cc1cccc(C)c1NC(=O)C1CCCN1S(=O)(=O)c1cccc2cccnc12 (configuration not stated),8,/,/,-2,4,-14,/
COC(=O)C1=C(C)N(Cc2ccc(C(F)(F)F)cc2)C(=NCc2ccccc2)NC1c1cccc(Cl)c1 (configuration not stated),9,/,5,7,37*,-5,44*
O=c1cc(CSc2ccc(Cl)cc2)[nH]c2[nH]n(-c3ccccc3)c(=O)c12,3,20,10,14,47*,-2,26
c1ccc(Nc2nc(NCc3ccco3)c3ccccc3n2)cc1,0,-28,-10,8,21,2,/
COC(=O)[C@@H](NCc1ccc(B(O)O)cc1)C(C)C,-1,-3,4,-6,48*,2,36*
O=C(N1CCc2ccccc2C1)n1cc(C(O)(c2ccccc2)c2ccccc2)nn1,5,/,/,-10,86*,-3,69*
Cc1ccsc1S(=O)(=O)n1c(CN2CCOCC2)nc2ccccc21,-3,/,/,6,4,-6,/
O=C1C=C(Nc2ccccc2O)c2ccccc2C1=O,8,26,3,6,48*,10,-5
O=C(Nc1ccc(-n2cnnn2)cc1)c1cn2ccccc2n1,/,3,/,/,/,/,/
CC1(C)CC(=O)C2=C(C1)OC(N)=C(C#N)C2c1cc2c(cc1[N+](=O)[O-])OCO2 (configuration not stated),7,8,4,5,34*,1,2
SMILES,DDE Tn7 FP inh,HTRA1 inh,TCR CD3 inh,SIAE primary,ABHD4 inh,Tn6 DDE FP,mABHD4 conf
CCN(CC(=O)Nc1ccc2c(c1)OCCO2)CC(=O)Nc1ccccc1C(F)(F)F,2,3,-2,5,32*,6,7
c1ccc(OCCOCCOc2ccccc2)cc1,-5,-8,-8,3,0,-6,/
NS(=O)(=O)c1cccc2c1c([N+](=O)[O-])cc1nc(O)c(O)nc12,0,2,8,0,31*,4,11
C/C(=N\NC(=O)c1ccncc1)c1cc2ccccc2o1,-3,-1,2,-1,6,12,/
CC1CCC/C(=N/Nc2nc3ccccc3s2)C1 (configuration not stated),-6,13,3,11,38*,-5,6
COC(=O)c1ccc(S(=O)(=O)N2CCC(NC(=O)Cc3ccccc3)CC2)cc1,0,/,/,-2,5,-3,/
Cc1ccc(S(=O)(=O)NNC(=O)C(=O)NNc2ccccn2)cc1,0,5,-3,-3,42*,11,35*
C[n+]1c2cc(N)ccc2cc2ccc(N)cc21,-7,33,13,25*!,30*!,-3,43*
O=S(=O)(CC1NCc2cc(F)ccc21)NCc1ccc(F)cc1 (configuration not stated),0,/,/,-4,-6,1,/
COC(=O)C1=C(C)N(Cc2ccc(C(F)(F)F)cc2)C(=NCc2ccccc2)NC1c1ccc(C(F)(F)F)cc1 (configuration not stated),0,/,2,3,31*,-2,39*
CCOC(=O)C(=CNc1cccc(C)c1C)C(=O)OCC,4,-9,4,-1,-5,-2,/
O=C(NCCc1ccccc1)c1ccc2c(=O)[nH]c3c(C(=O)NCC4CCCO4)sc(=S)n3c2c1 (configuration not stated),-2,10,7,-17,50*,-22,36*
CC(=O)c1ccc(NC(=O)CSc2nnc(-c3ccco3)c(-c3ccco3)n2)cc1,-1,20,3,8,45*,-6,30*
COCCN=c1scc(-c2ccccc2)n1/N=C/c1c[nH]c2ccccc12,-4,20,-6,9,21,8,/
CCOC(=O)c1c(/N=C/c2cccc([N+](=O)[O-])c2O)sc(C)c1C,-4,25,7,14,33*,3,16
COc1ccc2c3c([nH]c2c1)C1=NCC[C@]12c1ccccc1N=CN2CC3,5,/,/,6,7,2,/
COc1ccc(S[C@]2(C(=O)N3CCOCC3)CC(=O)N(c3ccsc3)[C@@H]2c2ccc(OC)cc2)cc1,-1,/,/,-8,-3,-2,/
